The subject of data set [1] is HeLa. In words: Cytotoxicity against human HeLa cells after 3 days MTT assay. Type of data set: functional, cell-based. The settings on record: 72 h. Summed up: (§1)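 Cells held as monolayers in DMEM with 10% supplement. Seeded in 96-well plates on day 0 at densities set by doubling time: 1 × 10⁴/mL for HeLa and NCI-69, 2 × 10⁴/mL for MCF-7, 3 × 10⁴/mL for PZ-HPV-7. Five dilutions (10⁻⁸–5 × 10⁻⁶ mol/l), freshly prepared, added for 72 h. Growth read by MTT (succinate dehydrogenase activity); IC50 derived.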
(Tetrazolium assays rely on reduction of a dye to a coloured formazan, in cell work by metabolically active cells.)

For data set [2], the system named is Salmonella typhimurium. In words: Mutagenic activity in Salmonella typhimurium TA1535 at 0.312 to 5 mg/plate measured after incubation of upside down for 48 hrs in presence of liver S9 mixture. Type of data set: toxicity, organism-based. The settings on record: salmonella enterica subsp. enterica serovar typhimurium, s9, 48 h. Put shortly:
(§2)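 Plate incorporation trial (Trial I) with histidine-dependent auxotrophs. Revertant colonies are counted against the concurrent vehicle control. Each dose and each control, including negative, vehicle and positive reference mutagens, run in triplicate plates.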

Data set [3] relates to Salmonella typhimurium. Nature of the data set: Mutagenic activity in Salmonella typhimurium TA1537 at 0.312 to 5 mg/plate measured after incubation of upside down for 48 hrs in presence of liver S9 mixture. Type of data set: toxicity, organism-based. The settings on record: salmonella enterica subsp. enterica serovar typhimurium, s9, 48 h. Put shortly:
as §2

The test system of data set [4] is Salmonella typhimurium. In words: Mutagenic activity in Salmonella typhimurium TA100 at 0.312 to 5 mg/plate preincubated for 20 mins before addition in presence of liver S9 mixture. Type of data set: toxicity, organism-based. The settings on record: salmonella enterica subsp. enterica serovar typhimurium. Summed up: (§3)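 Pre-incubation trial (Trial II) with histidine-dependent auxotrophs. Test solution is pre-incubated with bacterial suspension and S9 mix (10% v/v) or substitution buffer before plating on selective agar. Revertant colonies are counted against the concurrent vehicle control. Triplicate plates per dose and per control (negative, vehicle, positive reference mutagens).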

The subject of data set [5] is NCI-H69. In words: Cytotoxicity against human NCI-H69 cells after 3 days MTT assay. Format: functional, cell-based. The settings on record: NCI-H69, 72 h. Put shortly:
as §1

Data set [6] has as its system Salmonella typhimurium. Nature of the data set: Mutagenic activity in Salmonella typhimurium TA102 at 0.312 to 5 mg/plate preincubated for 20 mins before addition in presence of liver S9 mixture. Type of data set: toxicity, organism-based. The settings on record: salmonella enterica subsp. enterica serovar typhimurium. Summed up: as §3
The test system of data set [7] is Salmonella typhimurium. In words: Mutagenic activity in Salmonella typhimurium TA1535 at 0.312 to 5 mg/plate preincubated for 20 mins before addition in absence of liver S9 mixture. Type of data set: toxicity, organism-based. The settings on record: salmonella enterica subsp. enterica serovar typhimurium. Summed up:
as §3

Data set [8] deals with Salmonella typhimurium. In words: Mutagenic activity in Salmonella typhimurium TA100 at 0.312 to 5 mg/plate measured after incubation of upside down for 48 hrs in presence of liver S9 mixture. Format: toxicity, organism-based. The settings on record: salmonella enterica subsp. enterica serovar typhimurium, s9, 48 h. Summed up:
as §2

For data set [9], the system named is Salmonella typhimurium. In words: Mutagenic activity in Salmonella typhimurium TA102 at 0.312 to 5 mg/plate measured after incubation of upside down for 48 hrs in presence of liver S9 mixture. Format: toxicity, organism-based. The settings on record: salmonella enterica subsp. enterica serovar typhimurium, s9, 48 h. Summed up: as §2
Data set [10] concerns Salmonella typhimurium. In words: Mutagenic activity in Salmonella typhimurium TA98 at 0.312 to 5 mg/plate measured after incubation of upside down for 48 hrs in absence of liver S9 mixture. The settings on record: salmonella enterica subsp. enterica serovar typhimurium. Type of data set: toxicity, organism-based. Summed up: as §2
The subject of data set [11] is Salmonella typhimurium. Nature of the data set: Mutagenic activity in Salmonella typhimurium TA1537 at 0.312 to 5 mg/plate measured after incubation of upside down for 48 hrs in absence of liver S9 mixture. The settings on record: salmonella enterica subsp. enterica serovar typhimurium. Format: toxicity, organism-based. Put shortly: as §2
In data set [12] the test system is L1210. In words: Antitumor activity against mouse L1210 cells xenografted in BDF-1 mouse assessed as increase in mean survival time at 1.5 mmol/kg, po qd for 2 weeks. Format: functional. Summed up:
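Male BDF-1 mice inoculated intraperitoneally on day 0 with L1210 leukemia cells (1 × 10⁶/mL). Cells were kept in RPMI 1640 with 10% fetal bovine serum at 37 °C, 5% CO₂, subcultured once or twice weekly, and resuspended in PBS. Compounds were given orally, with maximum doses set from acute toxicity. Read-out was mean survival time versus untreated control.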

For data set [13], the system named is MCF7. In words: Cytotoxicity against human MCF7 cells after 3 days MTT assay. Type of data set: functional, cell-based. The settings on record: MCF7, 72 h. Summed up: as §1
For data set [14], the system named is Salmonella typhimurium. In words: Mutagenic activity in Salmonella typhimurium TA98 at 0.312 to 5 mg/plate preincubated for 20 mins before addition in absence of liver S9 mixture. Type of data set: toxicity, organism-based. The settings on record: salmonella enterica subsp. enterica serovar typhimurium. Put shortly: as §3
In data set [15] the test system is Salmonella typhimurium. In words: Mutagenic activity in Salmonella typhimurium TA102 at 0.312 to 5 mg/plate preincubated for 20 mins before addition in absence of liver S9 mixture. Format: toxicity, organism-based. The settings on record: salmonella enterica subsp. enterica serovar typhimurium. Summed up:
as §3

The subject of data set [16] is Salmonella typhimurium. Nature of the data set: Mutagenic activity in Salmonella typhimurium TA98 at 0.312 to 5 mg/plate preincubated for 20 mins before addition in presence of liver S9 mixture. Type of data set: toxicity, organism-based. The settings on record: salmonella enterica subsp. enterica serovar typhimurium. Summed up:
as §3

For data set [17], the system named is Salmonella typhimurium. In words: Mutagenic activity in Salmonella typhimurium TA98 at 0.312 to 5 mg/plate measured after incubation of upside down for 48 hrs in presence of liver S9 mixture. Type of data set: toxicity, organism-based. The settings on record: salmonella enterica subsp. enterica serovar typhimurium, s9, 48 h. Summed up: as §2
Data set [18] can be described thus: Cytotoxicity against human PZ-HPV-7 cells after 3 days MTT assay. The settings on record: 72 h. Format: functional, cell-based. Summed up: as §1
In data set [19] the test system is Salmonella typhimurium. Nature of the data set: Mutagenic activity in Salmonella typhimurium TA1537 at 0.312 to 5 mg/plate preincubated for 20 mins before addition in presence of liver S9 mixture. Format: toxicity, organism-based. The settings on record: salmonella enterica subsp. enterica serovar typhimurium. Summed up: as §3
For data set [20], the system named is Salmonella typhimurium. Nature of the data set: Mutagenic activity in Salmonella typhimurium TA102 at 0.312 to 5 mg/plate measured after incubation of upside down for 48 hrs in absence of liver S9 mixture. Type of data set: toxicity, organism-based. The settings on record: salmonella enterica subsp. enterica serovar typhimurium. Summed up: as §2
Data set [21] concerns Salmonella typhimurium. In words: Mutagenic activity in Salmonella typhimurium TA100 at 0.312 to 5 mg/plate preincubated for 20 mins before addition in absence of liver S9 mixture. The settings on record: salmonella enterica subsp. enterica serovar typhimurium. Type of data set: toxicity, organism-based. Put shortly: as §3
The test system of data set [22] is Salmonella typhimurium. Nature of the data set: Mutagenic activity in Salmonella typhimurium TA1535 at 0.312 to 5 mg/plate measured after incubation of upside down for 48 hrs in absence of liver S9 mixture. Format: toxicity, organism-based. The settings on record: salmonella enterica subsp. enterica serovar typhimurium. Summed up:
as §2

Data set [23] concerns Salmonella typhimurium. In words: Mutagenic activity in Salmonella typhimurium TA100 at 0.312 to 5 mg/plate measured after incubation of upside down for 48 hrs in absence of liver S9 mixture. Format: toxicity, organism-based. The settings on record: salmonella enterica subsp. enterica serovar typhimurium. Summed up: as §2
Data set [24] concerns Salmonella typhimurium. In words: Mutagenic activity in Salmonella typhimurium TA1537 at 0.312 to 5 mg/plate preincubated for 20 mins before addition in absence of liver S9 mixture. Format: toxicity, organism-based. The settings on record: salmonella enterica subsp. enterica serovar typhimurium. Put shortly:
as §3

Data set [25] has as its system Salmonella typhimurium. In words: Mutagenic activity in Salmonella typhimurium TA1535 at 0.312 to 5 mg/plate preincubated for 20 mins before addition in presence of liver S9 mixture. Type of data set: toxicity, organism-based. The settings on record: salmonella enterica subsp. enterica serovar typhimurium. Put shortly:
as §3

A short description of data set [26]: Toxicity in po dosed BDF-1 mouse. Format: organism-based. The settings on record: in vivo.
Data set [27] deals with L1210. In words: Antitumor activity against mouse L1210 cells xenografted in BDF-1 mouse assessed as increase in mean survival time at 0.080 mmol/kg, po administered 5 days in a week for 3 weeks.
In data set [28] the test system is L1210. In words: Antitumor activity against mouse L1210 cells xenografted in BDF-1 mouse assessed as increase in mean survival time at 0.16 mmol/kg, po administered 5 days in a week for 3 weeks.
A short description of data set [29]: Toxicity in po dosed BDF-1 mouse administered qd for 28 days. Type of data set: organism-based. The settings on record: in vivo.

Results on four compounds are retold here after ChEMBL document CHEMBL2040809, “Synthesis and biological activity evaluation of cytidine-5'-deoxy-5-fluoro-N-[(alkoxy/aryloxy)] carbonyl-cyclic 2',3'-carbonates” (Eur J Med Chem, 2012).

Structures are written as SMILES. Converted amounts (≈) assume the structure as drawn.

Take `CCCCCOC(=O)Nc1nc(=O)n([C@@H]2O[C@H](C)[C@H]3OC(=O)O[C@H]32)cc1F`: the IC50 (commonly the concentration that gives 50% inhibition) was 0.08 µg/mL (≈ 0.208 µM) in data set [1], 180 µg/mL (≈ 467 µM) in data set [5], 80 µg/mL (≈ 208 µM) in data set [13] and 140 µg/mL (≈ 363 µM) in data set [18]. Moreover, the Activity result in data set [2], in data set [3], in [4], in data set [6], in data set [7] and in [8] was “Non-toxic” throughout. The Activity result in data set [9], in data set [10], in data set [11], in data set [14], in data set [15] and in [16] was “Non-toxic” each time. Besides, the Activity entry in data set [17], in [19], in data set [20], in data set [21], in data set [22] and in data set [23] was “Non-toxic” each time. For the same compound, the Activity entry in data set [24] and in [25] was “Non-toxic” throughout. In addition, the MST in data set [12] was 17.3 days.
Turning to `C[C@H]1O[C@@H](n2cc(F)c(NC(=O)Oc3ccc([N+](=O)[O-])cc3)nc2=O)[C@@H]2OC(=O)O[C@@H]21`, the concentration for half-maximal inhibition (IC50) was found to be 0.03 µg/mL (≈ 0.0688 µM) in data set [1], 30 µg/mL (≈ 68.8 µM) in [5], 6 µg/mL (≈ 13.8 µM) in [13] and 6 µg/mL (≈ 13.8 µM) in [18]. The Activity entry in [2], in [3], in [4], in [6], in [7] and in [8] was “Non-toxic” throughout. Also, the Activity result in data set [9], in data set [10], in data set [11], in data set [14], in data set [15] and in [16] was “Non-toxic” throughout. The Activity result in [17], in data set [19], in [20], in data set [21], in [22] and in data set [23] was “Non-toxic” each time. Moreover, the Activity result in data set [24] and in [25] was “Non-toxic” each time. The LD50 (usually the dose at which mortality reaches 50%) in [26] was determined as 2000 mg/kg. Further, the MST in data set [27] was determined as 27.1 days; in data set [28], 23.4 days. The compound also had an LD50 at 672 h in data set [29] of 200 mg/kg.
In the case of `C[C@H]1O[C@@H](n2cc(F)c(NC(=O)Oc3ccc(Cl)cc3)nc2=O)[C@@H]2OC(=O)O[C@@H]21`, the half-maximal inhibitory concentration (IC50) came to 0.006 µg/mL (≈ 0.0141 µM) in data set [1], 3 µg/mL (≈ 7.05 µM) in data set [5], 30 µg/mL (≈ 70.5 µM) in data set [13] and 3 µg/mL (≈ 7.05 µM) in data set [18]. The same compound had a median lethal dose (LD50) in data set [26] of 2000 mg/kg. Also, the MST in data set [27] stood at 26.3 days; in [28], 23.7 days. The same compound yielded an LD50 at 672 h in data set [29] of 200 mg/kg.
For the compound `CCCCCOC(=O)Nc1nc(=O)n([C@@H]2O[C@H](C)[C@@H](O)[C@H]2O)cc1F` [CAPECITABINE], the IC50 in [1] came to 0.05 µg/mL (≈ 0.139 µM); in data set [5], 300 µg/mL (≈ 835 µM); in [13] it was 710 µg/mL (≈ 1980 µM); in [18], 160 µg/mL (≈ 445 µM). Also, the Activity entry in data set [2], in data set [3], in data set [4], in data set [6], in data set [7] and in data set [8] was “Non-toxic” throughout. Moreover, the Activity entry in data set [9], in data set [10], in data set [11], in data set [14], in data set [15] and in [16] was “Non-toxic” throughout. Moreover, the Activity result in data set [17], in data set [19], in [20], in data set [21], in data set [22] and in data set [23] was “Non-toxic” throughout. Besides, the Activity result in [24] and in [25] was “Non-toxic” in each case. For the same compound, the figures for the MST in data set [27], in [28] and in data set [12] were 20.3 days, 19.6 days and 12.8 days, respectively.
